The nature of assay [1]: Compound was evaluated for its ability to stimulate polymorphonuclear leukocyte (PMNL) chemokinetic migration. The class given is functional, Homo sapiens. In short, it runs like this:
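Human blood PMNL from density-gradient centrifugation, with hypotonic red-cell lysis and three washes. Cells at 2×10^8/mL in 0.3% agarose, set as 1-μL droplets, chilled 10 min on ice, then overlaid with buffer ± stimulus. Buffer: Earle's salts, 20 mM HEPES pH 7.0, 0.25% gelatin. Run 2 h at 37 °C. Migration from droplet edge, minus buffer control, as % of peak rC5a response. Dose-response dosing.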

The target of assay [2] is T1, C5a anaphylatoxin chemotactic receptor 1 (Homo sapiens, UniProt P21730).
T1 sequence (P21730 whole entry): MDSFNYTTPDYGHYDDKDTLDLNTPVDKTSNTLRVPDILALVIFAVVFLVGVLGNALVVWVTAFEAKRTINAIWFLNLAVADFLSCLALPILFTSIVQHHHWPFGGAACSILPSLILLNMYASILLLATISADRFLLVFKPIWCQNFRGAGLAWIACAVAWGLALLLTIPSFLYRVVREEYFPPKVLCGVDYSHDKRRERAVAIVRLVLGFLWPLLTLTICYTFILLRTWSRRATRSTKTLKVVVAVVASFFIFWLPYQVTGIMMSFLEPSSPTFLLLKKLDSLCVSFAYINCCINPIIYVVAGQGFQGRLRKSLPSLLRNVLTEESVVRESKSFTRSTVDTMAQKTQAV
The experiment in a line: Ability to inhibit the binding of […] to polymorphonuclear leukocyte (PMNL) membrane receptor. In short, it runs like this:
(§1)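 Competition for radioiodinated C5a binding to human PMNL membranes, isolated by nitrogen cavitation and Percoll gradient. Tracer made by glucose oxidase-lactoperoxidase iodination and affinity-purified. Buffered balanced salts (pH 7.0), 0.25% gelatin, protease inhibitors, 50–250 pM 125I-C5a, 5–20 μg/mL membranes. 60 min, ambient temperature, filtration. IC50 from linear regression; Ki by Cheng–Prusoff. Single-point lines give percent inhibition at 1 mM peptide.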

The target of assay [3] is T2, C5a anaphylatoxin chemotactic receptor 1 (Homo sapiens) (UniProt P21730).
T2 sequence (whole entry): T1 sequence (P21730 whole entry)
The experiment in a line: Compound was evaluated for its ability to inhibit the binding of […] to polymorphonuclear leukocyte (PMNL) membrane receptor at 1 mM concentration. In short, it runs like this:
as §1

As a reminder, the Ki is a dissociation constant, usually derived from enzyme kinetics or from competition with a known ligand. The low end stands for tighter binding, the high end for weaker binding. In general, inhibition refers to the drop in the measured response relative to a control, in per cent. Read a high inhibition as strong suppression.

Where a SMILES comes first, the peptide text is derived from it. [ ]: non-standard residue; d: D form. Cha = N[C@@H](CC1CCCCC1)C(=O)O; Nle = CCCC[C@H](N)C(=O)O

In turn, `CC(=O)N[C@@H](Cc1c[nH]cn1)C(=O)N[C@@H](CCCCN)C(=O)N[C@@H](CC(=O)O)C(=O)N[C@@H](CC1CCCCC1)C(=O)N[C@@H](CC1CCCCC1)C(=O)N[C@H](C(=O)N[C@H](C)C(=O)N[C@@H](CCCN=C(N)N)C(=O)O)C(C)C` displayed an Efficacy in assay [1] of 60%. The same compound yielded a Ki in assay [2] of 1.6 µM. `CC(=O)N[C@@H](Cc1c[nH]cn1)C(=O)N[C@@H](CCCCN)C(=O)N[C@@H](CC(=O)O)C(=O)N[C@@H](CC1CCCCC1)C(=O)N[C@@H](CC1CCCCC1)C(=O)N[C@@H](CC1CCCCC1)C(=O)NCC(=O)N[C@@H](CCCN=C(N)N)C(=O)O` (Ac-HKD[Cha][Cha][Cha]GR-OH): the Efficacy in assay [1] is listed as 75%. The compound also registered a Ki in assay [2] of 25 µM.

In turn, `CC(=O)N[C@@H](Cc1c[nH]cn1)C(=O)N[C@@H](CCCCN)C(=O)N[C@@H](CC(=O)O)C(=O)N[C@@H](Cc1ccccc1)C(=O)N[C@@H](Cc1ccccc1)C(=O)N[C@@H](Cc1ccccc1)C(=O)N[C@H](C)C(=O)N[C@@H](CCCN=C(N)N)C(=O)O` came in with an Efficacy in assay [1] of 109%. The same compound yielded an inhibition constant Ki in assay [2] of 750 µM. Taken in the same sequence, the figures for `CC[C@H](C)[C@H](NC(=O)[C@H](CC1CCCCC1)NC(=O)[C@H](CC1CCCCC1)NC(=O)[C@H](CC(=O)O)NC(=O)[C@H](CCCCN)NC(=O)[C@H](Cc1c[nH]cn1)NC(C)=O)C(=O)N[C@H](C)C(=O)N[C@@H](CCCN=C(N)N)C(=O)O` were 56% and 2 µM.

In turn, `CCCC[C@H](NC(=O)[C@H](CCCC)NC(=O)[C@H](CCCC)NC(=O)[C@H](CC(=O)O)NC(=O)[C@H](CCCCN)NC(=O)[C@H](Cc1c[nH]cn1)NC(C)=O)C(=O)NCC(=O)N[C@@H](CCCN=C(N)N)C(=O)O` (Ac-HKD[Nle][Nle][Nle]GR-OH) had an inhibitory constant (Ki) in assay [2] of 210 µM. Consider `CC(=O)N[C@@H](Cc1c[nH]cn1)C(=O)N[C@@H](CCCCN)C(=O)N[C@@H](CC(=O)O)C(=O)N[C@@H](CC1CCCCC1)C(=O)N[C@@H](CC1CCCCC1)C(=O)N[C@@H](CC1CCCCC1)C(=O)N[C@H](C)C(=O)N[C@@H](CCCN=C(N)N)C(=O)O`, for which, in assay [1], the Efficacy was 67%. This compound also yielded a Ki in assay [2] of 10 µM. `CC(=O)N[C@@H](Cc1c[nH]cn1)C(=O)N[C@@H](CCCCN)C(=O)N[C@@H](CC(=O)O)C(=O)N[C@@H](Cc1ccc(O)cc1)C(=O)N[C@@H](Cc1ccc(O)cc1)C(=O)N[C@@H](Cc1ccc(O)cc1)C(=O)N[C@H](C)C(=O)N[C@@H](CCCN=C(N)N)C(=O)O`: the inhibition in assay [3] was < 20%.

In turn, `CSCC[C@H](NC(=O)[C@H](CC(=O)O)NC(=O)[C@H](CCCCN)NC(=O)[C@H](Cc1c[nH]cn1)NC(C)=O)C(=O)N[C@@H](CCC(N)=O)C(=O)N[C@@H](CC1CCCCC1)C(=O)NCC(=O)N[C@@H](CCCN=C(N)N)C(=O)O` (Ac-HKDMQ[Cha]GR-OH) returned an inhibition in assay [3] of 30%.

With `CCC[C@H](NC(=O)[C@H](CC1CCCCC1)NC(=O)[C@H](CC1CCCCC1)NC(=O)[C@H](CC(=O)O)NC(=O)[C@H](CCCCN)NC(=O)[C@H](Cc1c[nH]cn1)NC(C)=O)C(=O)N[C@H](C)C(=O)N[C@@H](CCCN=C(N)N)C(=O)O`, the Efficacy in assay [1] was 55%. Also, the Ki in assay [2] was determined as 5.3 µM. In turn, `CC(=O)N[C@@H](Cc1c[nH]cn1)C(=O)NC(CCCCN)C(=O)N[C@@H](CC(=O)O)C(=O)NC(CC1CCCCC1)C(=O)N[C@H](CC1CCCCC1)C(=O)N[C@@H](CC(C)C)C(=O)N[C@H](C)C(=O)N[C@@H](CCCN=C(N)N)C(=O)O` (single isomer, unassigned) showed an Efficacy in assay [1] of 71%. Also, the inhibition constant Ki in assay [2] came to 600 µM.

Compound `CC(=O)N[C@@H](Cc1c[nH]cn1)C(=O)N[C@@H](CCCCN)C(=O)N[C@@H](CC(=O)O)C(=O)N[C@@H](CC1CCCCC1)C(=O)N[C@@H](CC1CCCCC1)C(=O)N[C@@H](CC(C)C)C(=O)N[C@H](C)C(=O)N[C@@H](CCCN=C(N)N)C(=O)O` returned an Efficacy in assay [1] of 57%. The compound further came in with a Ki in assay [2] of 2.9 µM. As to Ac-HKDMQLGR-OH, the Efficacy in assay [1] turned out to be 107%. As for `CC(=O)N[C@@H](Cc1c[nH]cn1)C(=O)N[C@@H](CCCCN)C(=O)N[C@@H](CC(=O)O)C(=O)N[C@@H](CC1CCCCC1)C(=O)N[C@H](CC1CCCCC1)C(=O)N[C@@H](CC(C)C)C(=O)N[C@H](C)C(=O)N[C@@H](CCCN=C(N)N)C(=O)O`, the inhibition in assay [3] is 26%.

Source of the values: ChEMBL document CHEMBL1126137, “Structure-function studies in a series of carboxyl-terminal octapeptide analogues of anaphylatoxin C5a” (J Med Chem, 1992).
